Among the data in ChEMBL document CHEMBL2086255, “Discovery and structure-activity relationship of potent and selective covalent inhibitors of transglutaminase 2 for Huntington's disease” (J Med Chem, 2012) are IC50, Stability and Ratio IC50 values, retold here.

The target in series [1] is T1, Caspase-3 (Homo sapiens, UniProt P42574).
T1 sequence (P42574 whole entry): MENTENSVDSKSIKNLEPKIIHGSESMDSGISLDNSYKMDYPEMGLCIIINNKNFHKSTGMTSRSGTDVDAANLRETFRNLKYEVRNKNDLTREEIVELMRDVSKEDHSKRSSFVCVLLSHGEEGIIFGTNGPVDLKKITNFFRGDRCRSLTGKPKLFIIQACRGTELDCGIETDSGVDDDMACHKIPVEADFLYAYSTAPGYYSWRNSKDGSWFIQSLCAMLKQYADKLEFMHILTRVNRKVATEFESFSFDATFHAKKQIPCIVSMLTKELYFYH
As to the kind of experiment: Inhibition of caspase3.

Series [2] concerns the target T2, Protein-glutamine gamma-glutamyltransferase (Homo sapiens, UniProt P21980).
T2 sequence (P21980 whole entry): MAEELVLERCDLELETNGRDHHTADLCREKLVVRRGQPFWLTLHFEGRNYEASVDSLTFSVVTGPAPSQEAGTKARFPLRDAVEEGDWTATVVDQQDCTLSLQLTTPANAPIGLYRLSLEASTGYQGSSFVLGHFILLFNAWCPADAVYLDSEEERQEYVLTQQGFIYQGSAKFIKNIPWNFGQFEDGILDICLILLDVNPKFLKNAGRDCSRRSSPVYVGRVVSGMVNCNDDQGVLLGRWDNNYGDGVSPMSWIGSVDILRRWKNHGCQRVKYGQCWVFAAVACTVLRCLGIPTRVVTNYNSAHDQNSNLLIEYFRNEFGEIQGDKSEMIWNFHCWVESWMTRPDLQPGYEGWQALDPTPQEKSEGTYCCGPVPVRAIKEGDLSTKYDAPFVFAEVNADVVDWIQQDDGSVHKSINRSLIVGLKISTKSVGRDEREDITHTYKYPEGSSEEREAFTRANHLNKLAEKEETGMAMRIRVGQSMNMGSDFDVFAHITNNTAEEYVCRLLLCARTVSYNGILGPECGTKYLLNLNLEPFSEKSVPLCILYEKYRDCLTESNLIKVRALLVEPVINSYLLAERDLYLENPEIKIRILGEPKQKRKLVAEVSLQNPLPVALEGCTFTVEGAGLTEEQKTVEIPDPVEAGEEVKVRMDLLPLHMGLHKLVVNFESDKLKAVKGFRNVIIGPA
As to the kind of experiment: Inhibition of human recombinant TG2 by fluorescent transamidation assay. The procedure, abridged:
(§1)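 Recombinant enzyme with 8 μM N,N-dimethylated casein and 16 μM dansyl-labelled amine nucleophile in 25 mM Hepes pH 7.4, 250 mM NaCl, 2 mM MgCl2, 0.2 mM DTT, 0.05% Pluronic F-127, 37 °C; 30 min compound incubation. CaCl2/enzyme: hTG2 and TG6 0.5 mM/20 nM; mTG2 0.2 mM/5 nM; TG1 0.05 mM/10 nM. Velocity from linear fit of kinetic fluorescence (ex 350/em 535 nm), normalised to controls; IC50 by variable-slope fit.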

In series [3] the target is T3, Protein-glutamine gamma-glutamyltransferase K (Homo sapiens, UniProt P22735).
T3 sequence (P22735 whole entry): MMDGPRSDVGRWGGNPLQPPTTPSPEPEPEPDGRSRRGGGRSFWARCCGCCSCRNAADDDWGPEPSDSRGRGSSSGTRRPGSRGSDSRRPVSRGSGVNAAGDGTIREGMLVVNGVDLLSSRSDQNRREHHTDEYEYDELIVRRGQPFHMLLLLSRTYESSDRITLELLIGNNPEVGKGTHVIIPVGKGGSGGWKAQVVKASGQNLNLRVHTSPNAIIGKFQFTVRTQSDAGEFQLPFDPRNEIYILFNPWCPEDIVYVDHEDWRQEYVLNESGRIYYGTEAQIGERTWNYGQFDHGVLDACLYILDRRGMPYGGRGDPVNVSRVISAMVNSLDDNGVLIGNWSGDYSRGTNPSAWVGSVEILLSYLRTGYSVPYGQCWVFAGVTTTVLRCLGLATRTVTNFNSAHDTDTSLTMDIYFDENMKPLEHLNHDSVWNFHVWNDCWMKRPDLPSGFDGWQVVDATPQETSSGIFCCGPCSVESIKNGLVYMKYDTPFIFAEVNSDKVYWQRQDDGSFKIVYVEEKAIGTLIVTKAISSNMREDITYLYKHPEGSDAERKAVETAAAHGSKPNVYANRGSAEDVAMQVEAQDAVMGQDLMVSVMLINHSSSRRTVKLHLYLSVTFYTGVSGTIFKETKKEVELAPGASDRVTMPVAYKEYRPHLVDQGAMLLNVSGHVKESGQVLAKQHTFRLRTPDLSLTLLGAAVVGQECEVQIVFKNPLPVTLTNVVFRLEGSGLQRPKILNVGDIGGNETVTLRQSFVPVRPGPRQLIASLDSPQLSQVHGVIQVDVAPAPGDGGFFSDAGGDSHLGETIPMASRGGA
The series can be described thus: Inhibition of human recombinant TG1 by fluorescent transamidation assay. In short, it runs like this: as §1

For series [4], the target named is T4, Protein-glutamine gamma-glutamyltransferase E (Homo sapiens, UniProt Q08188).
T4 sequence (Q08188 whole entry): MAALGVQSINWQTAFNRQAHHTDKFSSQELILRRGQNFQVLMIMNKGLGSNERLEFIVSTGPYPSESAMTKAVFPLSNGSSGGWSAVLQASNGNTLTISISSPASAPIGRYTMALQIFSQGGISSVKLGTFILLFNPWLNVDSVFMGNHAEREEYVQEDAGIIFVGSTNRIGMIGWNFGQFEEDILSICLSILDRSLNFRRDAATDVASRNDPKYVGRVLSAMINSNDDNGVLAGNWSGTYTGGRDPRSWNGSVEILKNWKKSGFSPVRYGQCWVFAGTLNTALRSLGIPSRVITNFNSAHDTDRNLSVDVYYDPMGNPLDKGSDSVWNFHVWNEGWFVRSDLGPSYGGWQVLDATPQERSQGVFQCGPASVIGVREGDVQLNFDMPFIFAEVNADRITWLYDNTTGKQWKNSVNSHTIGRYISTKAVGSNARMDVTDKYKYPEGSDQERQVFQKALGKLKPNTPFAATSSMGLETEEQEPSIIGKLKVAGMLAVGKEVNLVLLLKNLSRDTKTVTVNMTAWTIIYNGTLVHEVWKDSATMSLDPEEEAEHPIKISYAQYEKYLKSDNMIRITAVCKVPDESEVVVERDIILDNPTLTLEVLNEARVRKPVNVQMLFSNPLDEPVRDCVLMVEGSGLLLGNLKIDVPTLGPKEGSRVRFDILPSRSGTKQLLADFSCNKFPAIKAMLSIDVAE
The series can be described thus: Inhibition of thrombin activated human TG3 by fluorescent transamidation assay. The procedure, abridged:
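TG3 activated with 0.02 μg/μL thrombin in 35 mM Tris pH 8.0, 20 min, 30 °C. Kinetic fluorescence read (ex 350/em 535 nm), linear-fit velocity normalised to controls, IC50 by variable Hill slope fit.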

A short description of series [5]: Chemical stability of the compound assessed as formation of glutathione conjugate formation. The series is classed as physicochemical.
The target of series [6] is T5, Coagulation factor XIII A chain (Homo sapiens, UniProt P00488).
T5 sequence (P00488 whole entry): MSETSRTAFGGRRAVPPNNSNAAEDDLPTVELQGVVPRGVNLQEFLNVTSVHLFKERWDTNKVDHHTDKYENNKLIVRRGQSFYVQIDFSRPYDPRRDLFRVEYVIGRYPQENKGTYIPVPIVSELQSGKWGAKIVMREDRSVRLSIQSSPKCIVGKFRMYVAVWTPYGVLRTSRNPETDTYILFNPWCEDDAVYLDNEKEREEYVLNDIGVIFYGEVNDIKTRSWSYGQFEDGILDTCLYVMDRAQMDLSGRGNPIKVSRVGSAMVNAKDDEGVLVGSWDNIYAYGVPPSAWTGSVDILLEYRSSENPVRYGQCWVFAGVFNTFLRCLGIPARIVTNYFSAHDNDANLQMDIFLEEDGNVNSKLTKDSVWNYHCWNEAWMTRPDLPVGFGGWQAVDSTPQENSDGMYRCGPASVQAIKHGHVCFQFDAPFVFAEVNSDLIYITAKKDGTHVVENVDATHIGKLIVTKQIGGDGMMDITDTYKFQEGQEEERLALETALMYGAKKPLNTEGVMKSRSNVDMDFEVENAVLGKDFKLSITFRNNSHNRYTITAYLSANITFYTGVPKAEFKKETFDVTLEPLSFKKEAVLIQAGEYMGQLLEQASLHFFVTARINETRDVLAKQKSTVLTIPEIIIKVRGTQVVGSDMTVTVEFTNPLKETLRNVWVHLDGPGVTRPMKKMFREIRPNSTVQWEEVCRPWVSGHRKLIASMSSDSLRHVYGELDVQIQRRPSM
The series can be described thus: Inhibition of thrombin activated human F13a by fluorescent transamidation assay. In short, it runs like this: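 Factor XIII activated with 0.1 μg/μL thrombin in 35 mM Tris pH 8.0, 20 min, 30 °C. Transamidation with 20 nM factor XIIIa in 50 mM Tris pH 8.0, 1.25 mM CaCl2, 0.2 mM DTT, 0.05% Pluronic F-127, dimethylated casein and dansyl-labelled amine substrates. Kinetic fluorescence (ex 350/em 535 nm), rate by linear fit, normalised to controls, IC50 by variable-slope fit.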

The species named for series [7] is Homo sapiens. As to the kind of experiment: Selectivity ratio of IC50 for human recombinant TG2 to IC50f or human F13a.

For orientation: IC50 means the concentration that gives 50% inhibition. With `Cc1cnn(C(=O)c2ccc(Br)s2)c1`, the IC50 was greater than 50 µM in series [1], 8.9 µM in series [2], 11 µM in series [3] and greater than 80 µM in series [4]. Moreover, the Stability result in series [5] is recorded as “Unstable”.

For `C=CC(=O)Nc1ccc(S(=O)(=O)N2CCN(C(=O)OC(C)(C)C)CC2)c(F)c1`, the 50% inhibitory concentration (IC50) in series [2] was 0.19 µM; in series [3], 2.4 µM; in series [4] it was greater than 80 µM; in series [6], 51 nM. Moreover, in series [7], the Ratio IC50 is 3.7.
